Results taken from ChEMBL document CHEMBL4680120, “Novel anti-Alzheimer phenol-lipoyl hybrids: Synthesis, physico-chemical characterization, and biological evaluation” (Eur J Med Chem, 2020).
In brackets after ≈: the same amount, converted by molar mass. Activity calls are given as the source filed them. No cut-off for these calls is given here.

Columns and labels:
[1] = Stability in simulated gastric fluid at pH 1.2 assessed as relative difference measured after 15 mins in presence of pepsin by HPLC analysis; assay type: ADME; conditions: isolated protein, pH 1.2, 0.25 h
Procedure, shortened: (§1)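 Incubation in simulated gastric fluid (pH 1.2, pepsin) or simulated intestinal fluid (pH 6.8, pancreatin). Aliquots deproteinized with ice-cold acetonitrile, centrifuged at 4°C and 12000 rpm for 10 min, filtered, analyzed by HPLC. RD% = (Ci − Cf)/Ci × 100. Stable if RD < 5%. Means of three experiments.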

SH-SY5Y [2] = assay: Neuroprotective activity against amyloid beta (1 to 42)-induced toxicity in human SH-SY5Y cells assessed as decrease in APP mRNA expression at IC50 measured after 48 hrs by SYBR green dye based RT-qPCR analysis; assay type: functional, cell-based
Procedure, shortened: (§2)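 Differentiated SH-SY5Y cells in 6-well plates treated 48 h with Aβ1-42 (20 μM) with or without hybrid. mRNA of AD-related genes measured by RT-qPCR, normalized to β-actin. Expressed as fold change versus untreated cells. Triplicate experiments.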

SH-SY5Y [3] = assay: Neuroprotective activity against amyloid beta (1 to 42)-induced toxicity in human SH-SY5Y cells assessed as decrease in BACE1 mRNA expression at IC50 measured after 48 hrs by SYBR green dye based RT-qPCR analysis; assay type: functional, cell-based; procedure, shortened: as §2
SH-SY5Y [4] = assay: Neuroprotective activity against amyloid beta (1 to 42)-induced toxicity in human SH-SY5Y cells assessed as increase in cell viability at 1 to 250 mg/l measured after 48 hrs by LDH release assay; assay type: functional, cell-based; conditions: dose 1-250 mg/L
Procedure, shortened: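 SH-SY5Y cells grown in DMEM/F12 with 10% FBS and differentiated with retinoic acid (10 μM), seeded at 1×10^4 per well and cultured 24 h. Cells were given hybrids at 1–250 mg/L with or without Aβ1-42 (20 μM) for 48 h. MTT (5 mg/mL) added for 4 h at 37°C, DMSO solubilization, read at 570/630 nm. LDH read at 450 nm. Five independent experiments.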

SH-SY5Y [5] = assay: Neuroprotective activity against amyloid beta (1 to 42)-induced apoptosis in human SH-SY5Y cells assessed as early apoptotic cells at IC50 measured after 48 hrs by Annexin-V/Propidium iodide staining based flow cytometry (reference value: 0.74%); assay type: functional
Erythrocyte [6] = assay: Cytoprotective activity against H2O2-induced oxidative damage in human RBC assessed as restoration of antioxidant activity measured after 72 hrs by TAC assay; assay type: functional, cell-based
[7] = Stability in simulated intestinal fluid at pH 6.8 assessed as hydrolysis measured immediately in presence of pancreatin by HPLC analysis; assay type: ADME; conditions: simulated gi fluid; procedure, shortened: as §1
Erythrocyte [8] = assay: Cytoprotective activity against H2O2-induced oxidative damage in human RBC assessed as restoration of antioxidant activity at 50 to 100 uM measured after 72 hrs by TAC assay relative to control; assay type: functional; conditions: dose 50-100 µM
Erythrocyte [9] = assay: Cytoprotective activity against H2O2-induced oxidative damage in human RBC assessed as recovery of H2O2-induced cell death at 50 to 100 uM measured after 72 hrs by LDH release assay relative to control; assay type: functional; conditions: dose 50-100 µM
Procedure, shortened: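 Heparinised human whole blood cultured in phytohemagglutinin-containing chromosome medium and co-incubated with hybrids and H2O2 at 37C for 72 h. LDH released into the culture medium was measured with a commercial kit. Triton X-100 served as positive control, with untreated cultures as reference. Cytoprotection was expressed as viability relative to control.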

[10] = Stability in simulated intestinal fluid at pH 6.8 assessed as relative difference measured after 15 mins in presence of pancreatin by HPLC analysis; assay type: ADME; conditions: simulated gi fluid, pH 6.8, 0.25 h; procedure, shortened: as §1
[11] = Stability in simulated intestinal fluid at pH 6.8 assessed as relative difference measured after 30 mins in presence of pancreatin by HPLC analysis; assay type: ADME; conditions: simulated gi fluid, pH 6.8, 0.5 h; procedure, shortened: as §1
[12] = Solubility of compound in water by HPLC analysis; assay type: physicochemical
[13] = Stability in simulated intestinal fluid at pH 6.8 assessed as relative difference measured after 60 mins in presence of pancreatin by HPLC analysis; assay type: ADME; conditions: simulated gi fluid, pH 6.8, 1 h; procedure, shortened: as §1
[14] = Stability in simulated intestinal fluid at pH 6.8 assessed as relative difference measured after 120 mins in presence of pancreatin by HPLC analysis; assay type: ADME; conditions: simulated gi fluid, pH 6.8, 2 h; procedure, shortened: as §1
[15] = Stability in simulated intestinal fluid at pH 6.8 assessed as relative difference measured after 180 mins in presence of pancreatin by HPLC analysis; assay type: ADME; conditions: simulated gi fluid, pH 6.8, 3 h; procedure, shortened: as §1

Row | SMILES | fold change (FC) [1] [%] | Activity (SH-SY5Y [2]) | Activity (SH-SY5Y [3]) | Activity (SH-SY5Y [4]) | Activity (SH-SY5Y [5]) [%] | Activity (Erythrocyte [6]) | Stabilty [7] | Activity (Erythrocyte [8]) [%] | Activity (Erythrocyte [9]) [%] | fold change (FC) [10] [%] | fold change (FC) [11] [%] | solubility [12] [mg/mL] | fold change (FC) [13] [%] | fold change (FC) [14] [%] | fold change (FC) [15] [%]
1 | O=C(CCCCC1CCSS1)NCCCCCOC(=O)Cc1ccc(O)c(O)c1 (configuration not stated) | 35.42 | Active | Active | Active | 1.86 | Dose-dependent effect | Unstable | 79.2 | 0.4 |  |  |  |  |  | 
2 | COc1cc(/C=C/C(=O)NCCCNC(=O)CCCCC2CCSS2)ccc1O (configuration not stated) | 0.36 | Active | Active | Active | 1.19 | Dose-dependent effect |  |  | 0.4 | 0.54 | 0.86 | 0.049 (≈ 112 µM) | 1.04 | 2.5 | 3.46
